# Columns and labels:
# [1] = test system: GBM cell lines LN18 and U373; test: Antiproliferative evaluation in 2D cell culture, summary over both GBM lines; type: cell-based, human; settings: data not shown; crystals at 20 µM
# In short: (§1)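 LN-18 and U373 cells were grown in phenol-red-free DMEM with 5% FBS and amino acids at 37 °C, 5% CO2. Cells (1 x 10³ per well) adhered 24 h, then were exposed 48 h to 0–140 µM compound, with 0.1% DMSO as vehicle. MTT (2.5 mg/mL in phenol-red-free medium) was applied 1 h at 37 °C. Plates were read at 540 nm after DMSO solubilisation and normalised to vehicle. Statistics: one-way ANOVA with Tukey.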
# [2] = test system: glioblastoma stem cells (Gli4); test: Neurospheres formation assay; type: cell-based, human; settings: proliferation medium, 0, 1 and 10 µM, 4 days
# In short: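 Dissociated Gli4 cells (4000 per well) were plated in proliferation medium in round-bottom ultra-low-attachment wells pre-coated with poly-HEMA; a flat-bottom format was also run. Compound in DMSO was added to final 0, 1 and 10 µM. After 4 days, spheres were dissociated, and cells were mixed 1:1 with trypan blue and counted in a Neubauer chamber.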
# [3] = Dissolution in culture medium during antiproliferative assay; type: physicochemical; settings: 20 µM
# [4] = test system: U373; test: Antiproliferative MTT assay, 2D cell culture; type: cell-based; settings: Homo sapiens, U373 MG, 48 h, read-out: IC50 U373
# In short: as §1
# [5] = test system: LN-18; test: Antiproliferative MTT assay, 2D cell culture; type: cell-based; settings: Homo sapiens, LN-18, 48 h, read-out: IC50 LN-18
# In short: as §1
# [6] = test system: MCF-10 A; test: MTT assay on non-cancerous control cells; type: cell-based; settings: Homo sapiens, 48 h, read-out: IC50 MCF-10 A
# In short: (§2)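 Non-tumour control cells were used: BJ fibroblasts in DMEM with 5% FBS, and MCF-10A in DMEM/F12 with 5% horse serum, insulin, EGF and hydrocortisone. Cells (1 x 10³ per well) adhered 24 h, then were treated 48 h with 0–140 µM compound in DMSO (0.1% vehicle control). MTT (2.5 mg/mL) was applied 1 h at 37 °C. Formazan was dissolved in DMSO, read at 540 nm and normalised to vehicle.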
# [7] = Forced stability test; type: physicochemical; settings: for Percentage degradation, Thermal: 50 °C; for Percentage degradation, Thermal / Percentage degradation, Acid / Percentage degradation, Basic / Percentage degradation, Luminous: 24 h; for Percentage degradation, Oxidative: H2O2 3%, 1 h; for Percentage degradation, Acid: HCl 0.1 N; for Percentage degradation, Basic: NaOH 0.1 N; for Percentage degradation, Luminous: Sunlight
# In short: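 Compound stock (1 mL) was placed in a 5 mL volumetric flask for each stress. Acid and base arms used 1 mL of 0.1 N HCl or 0.1 N NaOH for 24 h, then were neutralised with the opposite reagent. Oxidative stress used 3.0% H2O2. For heat (50 °C oven, 24 h) and sunlight exposure (24 h), stock was diluted to volume in mobile phase in capped vials. Degradation was assessed chromatographically.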
# [8] = test system: Gli4 cells; test: 3D anti-migratory assay on aligned nanofibers; type: cell-based, human; settings: 10 µM, non-cytotoxic concentration
# [9] = test system: Gli4 cells; test: 3D antiproliferative assay on non-aligned nanofibers; type: cell-based, human; settings: proliferation and differentiation mediums, 0.1, 1 and 10 µM, 4 days
# [10] = test system: BJ; test: MTT assay on non-cancerous control cells; type: cell-based; settings: Homo sapiens, 48 h, read-out: IC50 BJ
# In short: as §2
# [11] = test system: Gli4 cells; test: MTT assay, Gli4 in differentiation medium, flat bottom plate; type: cell-based, human; settings: flat bottom, 0, 1 and 10 µM, compared to G-15
# In short: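 Gli4 cells (4000 per well) were seeded in differentiation medium in flat-bottom wells treated with laminin/lysine. Compound was tested at 0, 1 and 10 µM. Viability was quantified by MTT 5 days after incubation and expressed as % viability. N=5.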
smiles,measurement,setting,value
"Brc1cc2c(cc1[C@@H]1Nc3ccccc3[C@@H]3C=CC[C@@H]31)OCO2 [G15, reference compound]",IC50 in the cells assayed,[1],not able to reach IC50 values
same,Neurospheres formation,[2],inhibit neurospheres formation
same,Ability to dissolve into medium culture,[3],formed crystals
"Cc1cc2c(C(C)C)c(O)c(O)c(C=O)c2c(O)c1-c1c(C)cc2c(C(C)C)c(O)c(O)c(C=O)c2c1O [Gossypol, reference compound]",IC50,[4],33.8 µM
same,IC50,[5],25.3 µM
"Cc1ccc(S(=O)(=O)NC(=O)c2ccc3c(c2)[C@@H]2C=CC[C@@H]2[C@H](c2cc4c(cc2Br)OCO4)N3)cc1 [L-06, (3aS,4R,9bR)-4-(6-bromobenzo[d][1,3]dioxol-5-yl)-N-tosyl-3a,4,5,9b-tetrahydro-3 H-cyclopenta[c] quinoline-8-carboxamide]",IC50,[6],33.8 µM
same,Neurospheres formation,[2],inhibit neurospheres formation
same,IC50,[4],67.7 µM
same,"Percentage degradation, Thermal",[7],1.36%
same,"Percentage degradation, Oxidative",[7],2.95%
same,"Percentage degradation, Acid",[7],7.2%
same,"Percentage degradation, Basic",[7],9.8%
same,"Percentage degradation, Luminous",[7],0.15%
same,IC50,[5],67.7 µM
same,Reduction of migration of Gli4 cells on aligned NFS,[8],~50%
same,Cell proliferation of Gli4 on non-aligned nanofibers,[9],non-antiproliferative activity
same,IC50,[10],102 µM
same,Cell viability of the NS,[11],slightly decreased cell viability
"O=C(NS(=O)(=O)c1ccc(Cl)cc1)c1ccc2c(c1)[C@@H]1C=CC[C@@H]1[C@H](c1cc3c(cc1Br)OCO3)N2 [L-37, (3aS,4R,9bR)-4-(6-bromobenzo[d][1,3]dioxol-5-yl)-N-((4-chlorophenyl)sulfonyl)-3a,4,5,9b-tetrahydro-3 H-cyclopenta[c] quinoline-8-carboxamide]",IC50,[6],23.9 µM
same,Neurospheres formation,[2],inhibit neurospheres formation
same,IC50,[4],39.8 µM
same,"Percentage degradation, Thermal",[7],0.75%
same,"Percentage degradation, Oxidative",[7],0.5%
same,"Percentage degradation, Acid",[7],0.65%
same,"Percentage degradation, Basic",[7],13.6%
same,"Percentage degradation, Luminous",[7],3.5%
same,IC50,[5],40.7 µM
same,Cell proliferation of Gli4 on non-aligned nanofibers,[9],trend to decrease cell proliferation
same,IC50,[10],110 µM
same,Cell viability of the NS,[11],slightly decreased cell viability
